High-throughput results: PubChem, The Scripps Research Institute Molecular Screening Center
This is a sample that favours compounds with a hit; in the whole collection about 1.8% have one here.
M4 antag – antagonists of human muscarinic M4 receptor (CHRM4) | inhibition, % at 3 µM | 360,000 tested, 0.73% active | AID 624125 | P08173 | CHO-hM4 cells, ACh EC80, Fluo-8 calcium fluorescence;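 active = inhibition above its plate's cutoff, the mean inhibition of sample wells plus 3 SD, cut at about 27% in these data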;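 note: 0% = acetylcholine EC80 with DMSO and 100% = DMSO without agonist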
M5 ag – CHRM5 agonism in calcium assay; P08912; CHO-K1 hM5 cells, Fluo-8 calcium fluorescence; 0% DMSO wells, 100% maximal acetylcholine response; AID 624037; 360,000 tested, 0.19% active; activation, % at 3 µM;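 active = activation above the run's mean over test compounds plus 3 SD, cut at about 23% in these data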;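 note: signal is peak over basal fluorescence ratio across the kinetic read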
Target sequence (P08912 whole entry, looked up): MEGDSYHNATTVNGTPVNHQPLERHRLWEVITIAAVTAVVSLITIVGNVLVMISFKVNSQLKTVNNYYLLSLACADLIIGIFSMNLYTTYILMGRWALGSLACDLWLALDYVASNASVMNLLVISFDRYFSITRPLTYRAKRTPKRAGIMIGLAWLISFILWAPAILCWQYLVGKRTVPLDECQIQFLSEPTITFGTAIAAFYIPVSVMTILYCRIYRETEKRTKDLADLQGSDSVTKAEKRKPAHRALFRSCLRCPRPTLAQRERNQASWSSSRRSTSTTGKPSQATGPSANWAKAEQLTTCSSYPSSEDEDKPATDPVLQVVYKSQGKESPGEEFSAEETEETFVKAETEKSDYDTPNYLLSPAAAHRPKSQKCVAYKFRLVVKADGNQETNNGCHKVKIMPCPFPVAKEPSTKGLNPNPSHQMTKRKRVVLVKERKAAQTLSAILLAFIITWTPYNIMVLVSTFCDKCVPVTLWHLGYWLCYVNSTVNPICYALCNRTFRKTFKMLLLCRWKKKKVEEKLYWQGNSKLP
CHRM4 agonist – agonists of human muscarinic M4 receptor (CHRM4). AID 624127. 360,000 tested, 0.14% active. CHO-K1 hM4/Gqi5, Fluo-8 calcium fluorescence; vehicle 0%, full acetylcholine response 100%. P08173. activation, % at 3 µM;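 active = activation above the run mean over all test wells plus 3 SD, cut at about 32% in these data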;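 note: peak over basal fluorescence ratio per well then scaled between controls; 0% = DMSO wells and 100% = acetylcholine at EC100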
CHRM4 PAM – potentiates acetylcholine response at human M4 receptor; P08173; CHO-K1 hM4/Gqi5, Fluo-8 calcium fluorescence, ACh EC20; 0% = ACh EC20, 100% = maximal ACh; activation, % at 3 µM; 360,000 tested, 0.4% active; AID 624126;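 active = activation above its plate's cutoff, the mean activation of sample wells plus 3 SD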
M5 PAM – positive allosteric modulators of human muscarinic M5 receptor | P08912 | CHO-K1 hM5, Fluo-8 calcium, ACh EC20 PAM; 0% = ACh EC20, 100% = ACh EC100 | activation, % at 3 µM | 360,000 tested, 0.3% active;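 active = activation above the run cutoff, the mean activation of all test compounds plus 3 SD, cut at about 18% in these data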
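Replicates: One well per compound, no replicates | System: Human M5 receptor in CHO-K1 cells | Benchmarks: Low control EC20 acetylcholine (0%), high control EC100 acetylcholine (100%) | Probe or stimulus: Acetylcholine, EC20 level | Times: Fluo-8 loading 80 min at 37 °C plus 30 min room temperature | Signal: Intracellular calcium via Fluo-8 fluorescence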
M5 antag – antagonists of human muscarinic M5 receptor (CHRM5). CHO-hM5 cells, Fluo-8 calcium fluorescence, ACh EC80. inhibition, % at 3 µM. 360,000 tested, 0.59% active. AID 624040;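 active = inhibition above a per-plate cutoff, the mean of that plate's test compounds plus 3 SD, cut at about 27% in these data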;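 note: 0% = acetylcholine EC80 with DMSO and 100% = DMSO without agonist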
Numbers without * were called inactive; ! = a repeat was not active.

SMILES	M4 antag	M5 ag	CHRM4 agonist	CHRM4 PAM	M5 PAM	M5 antag
C[C@H](CO)N1C[C@H](C)[C@@H](CN(C)S(=O)(=O)c2cccs2)Oc2ccc(NC(=O)CCC(F)(F)F)cc2C1=O	28.6*	-7.5	-0.7	-5.8	-1.3	2.5
Cc1ccc(NC(=O)CSCC(=O)N(C)Cc2c(F)cccc2Cl)cc1	-6.1	2.9	6.8	-6.4	4.0	4.3
O=C1CCN(Cc2ccc([N+](=O)[O-])cc2)CCN1[C@H](CO)c1ccccc1	0.5	1.8	4.0	1.7	3.1	6.0
CCN(CC)CC(=O)N1c2ccccc2Sc2ccccc21	83.6*	-5.4	1.0	-18.3	-17.9	91.7*
Cc1nc2c(o1)CCc1ccccc1C2N1CCN(C)CC1 (stereo unspecified)	98.4*	-9.9	0.6	-8.8	-42.7	98.5*
Cc1ccccc1C(=O)OCC(=O)Nc1cccc(S(=O)(=O)NC2=NCCC2)c1	-6.3	-2.1	0.9	9.1	-5.4	12.1
COc1ccc(CC(=O)OCN2C(=O)c3ccccc3C2=O)cc1	-3.3	-2.8	1.6	11.0	4.3	0.0
O=C(CN(Cc1ccccc1)C(=O)c1csnn1)NCc1ccc2c(c1)OCO2	-17.3	4.5	6.9	2.6	28.1*	14.0
Cc1cccc(CSC(=N)N)c1	5.6	-5.3	1.4	-0.3	-3.2	4.6
CCOCc1nnc(NC(=O)C2c3ccccc3Oc3ccccc32)s1	-1.0	27.5*	19.9	-0.5	-0.8	1.2
CN(N)c1nc(C(F)(F)F)nc2ccccc12	-1.7	-2.9	-0.4	0.9	-3.8	-0.3
Cc1ccc(-c2nc3ccc(Cl)cn3c2Cc2cccc(Cl)c2)cc1	3.5	-1.4	-1.3	-4.2	-3.6	8.9
COc1ccc(NC(=O)NC2CCCCCCC2)cc1OC	4.2	-1.1	2.6	17.0	22.4*	-1.8
CC1=CC(=O)C=C(C)C1=NOS(=O)(=O)c1ccccc1	32.5*	23.5*	18.0	-16.5	2.1	41.4*
O=C(NCC1CCCO1)C1CCN(S(=O)(=O)c2cc(Cl)ccc2Cl)CC1 (stereo unspecified)	-7.1	0.4	1.5	-1.4	-0.9	5.8
CC(C)N(Cc1ccccc1)C(=O)CC(=O)N(Cc1ccccc1)C(C)C	10.7	-0.1	2.5	1.2	2.4	-0.3
O=[N+]([O-])c1cnc(Sc2ccncn2)s1	32.2*	1.1	17.0	-6.7	-6.6	19.5
CC[C@H](C)Cc1cn([C@@H](CCCN=C(NC(=O)OC(C)(C)C)NC(=O)OC(C)(C)C)C(=O)NCCCCCCCCCCC(=O)N2CCN(C(=O)OC(C)(C)C)CC2)nn1	35.7*	-10.8	1.2	-13.8	-5.5	6.2
COc1ccc(NS(=O)(=O)c2ccc(-c3coc(C)n3)cc2)cc1OC	46.9*	7.2	27.5	-14.2	-13.6	50.8*
CCOC(=O)c1cnc2c(CC)cccc2c1NCCN1CCOCC1	5.6	-7.9	1.5	-12.9	-1.5	27.5*
COc1cc(S(=O)(=O)NCc2ccncc2)ccc1Br	-3.6	2.1	11.8	-2.6	-16.0	35.3*
CC(C)N(CC(O)COc1ccc(CC(N)=O)cc1)CC(O)COc1ccc(CC(N)=O)cc1 (stereo unspecified)	-3.9	2.3	1.5	-0.7	13.1	25.8
Cc1cc(C)c(S(=O)(=O)Nc2nnc(C3CCCCC3)s2)c(C)c1	-10.3	-7.7	-1.2	11.3	-4.7	3.4
CCC(C)Nc1nc(-c2ccccn2)nc2ccccc12 (stereo unspecified)	-17.5	-3.8	8.9	22.0*	6.4	-15.8
CS(=O)(=O)Nc1ccc(C(=O)N2CCCCC2)cc1	-2.9	0.1	3.2	22.7*	-7.8	-4.1
O=C(CN1C(=O)c2ccccc2C1=O)NC(Cc1ccccc1)C(=O)O (stereo unspecified)	-2.6	-0.7	1.0	3.5	-0.6	17.3
COc1ccc(Br)cc1S(=O)(=O)Nc1ncn[nH]1	0.9	0.4	1.5	-1.1	0.2	-1.9
CCN(CC)CCOC(=O)C(c1ccccc1)c1ccccc1	53.8*	-1.4	1.7	-17.4	-18.1	97.7*
